Test results published in ChEMBL document CHEMBL4513216, “Probing the Open Global Health Chemical Diversity Library for Multistage-Active Starting Points for Next-Generation Antimalarials” (ACS Infect Dis, 2020).

Experiment: Toxicity liver stage against HepG2, at 10uM
Format: cell-based
Set-up: test concentration 10 uM, cell line HepG2-A16-CD81EGFP
Details: human, HepG2-A16-CD81EGFP cells; read-out: INHIBITION
Procedure, shortened: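 Uninfected HepG2-A16-CD81EGFP cells, 3 × 10^3 per well, 1536-well, plated on prespotted compound at 10 μM final, parasite-free screening media added to match infected plates; puromycin 10 μM positive, DMSO 0.5% negative; run in parallel with 48 h PbLuc assay at 37 °C, 5% CO2; viability by CellTiter-Glo luminescence, normalized to controls.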

Compound | cytotoxicity at 10 µM [%]
O=C(c1cccnc1)N1CCN2C(=O)N(Cc3ccc(F)cc3)C[C@H]2C1 | -0.756
O=C1CCNc2ccccc2CN1Cc1ccco1 | 1.22
COC(=O)COn1c(SC)nc2ccccc2c1=O | -6.53
CC(C)(C)C1SCC(=O)Nc2c1c(O)nn2C1CCCC1 (stereo unspecified) | 3.36
CCNC(=O)NCc1nn(CCN2CCCC2)c(=O)c2ccccc12 | -3.85
O=C(NC1CCCC1)C1CCN(c2cc(-n3ccnc3)ncn2)CC1 | -9.19
CNC(=O)CS(=O)(=O)C1CCN(S(=O)(=O)c2cccnc2)CC1 | -1.68
CC1N(CC2CC2)C(=O)COC12CCN(C(=O)c1ccncc1)CC2 (stereo unspecified) | -13.7
COc1cccc(CNC(=O)c2nc3c(o2)CN(C(=O)N(C)C)C3)c1 | -1.68
Cn1cnc2c1C(COCC1CC1)CN(C(=O)c1ccsc1)C2 (stereo unspecified) | 4.73
COc1ccccc1CCNC(=O)CC1(Cn2cnnn2)CCCCC1 | 11.3
Cc1ccc(Sc2ccc(N3CCC(C(=O)O)CC3)nn2)cc1 | -0.0154
O=C(Nc1ccccc1)C1=CC2(CCNCC2)c2ccccc21 | 1.54
CC(C)C[C@H](N)COc1cccc(F)c1Oc1ccccc1 | -5.08
CN(C)c1cccc(C2CCN(c3ncccn3)CC2)n1 | -8.41
Cc1nn(C)cc1CN(Cc1ccccn1)Cc1ccccc1Cl | 1.2
CSCC[C@@H]1CN2CCC[C@H]2CN1Cc1cn(C)nc1C | -11.3
COCC(=O)N1CCCCC1c1ccnc(Nc2ncc(C)s2)n1 (stereo unspecified) | -10.6
CCC1CCCCN1C(=O)Cn1cnc(C#N)n1 (stereo unspecified) | -22.1

Compound | cytotoxicity at 10 µM [%]
Fc1cc(CCNc2ccc3nccn3n2)c2c(c1)COCO2 | 17.2
O=C1CC(C(=O)Nc2nnc(-c3cccs3)[nH]2)c2ccccc2N1 (stereo unspecified) | -0.921
O=C(Nc1ccc2c(c1)C(=O)NC2=O)c1cccs1 | -4.08
COC(=O)N1CCCC(C(=O)NCCc2c[nH]c3cc(C)ccc23)C1 (stereo unspecified) | -5.95
CCc1ccsc1C(=O)NC(C#N)CC(C)C (stereo unspecified) | -15
N#Cc1ccc(Cl)cc1NCC1CC1 | -3.7
CCC(c1ccc(F)cc1F)N1CCN(CCO)CC1 (stereo unspecified) | -4.34
O=C(NCc1ccc(-n2cncn2)nc1)c1cnccn1 | -5.18
O=C(Nc1ccc(F)cc1F)NC1(CO)CCOCC1 | -40.4
COc1ccc(S(=O)(=O)C(F)(F)F)cc1NC(=O)CSCC#N | -2.72
Cn1cc(NC(=O)N2CCN(Cc3cscn3)CC2)ccc1=O | 3.67
CCN(CC1CN(Cc2cccnc2)CCO1)c1cccnn1 (stereo unspecified) | -14
c1ccc(-c2nc(CNC3CCCN(c4cccnn4)C3)no2)cc1 (stereo unspecified) | 15.9
CN(Cc1ccc(F)cc1)C(=O)CN1CCCCC1Cn1cncn1 (stereo unspecified) | 0.108
O=C(C1CCCC1)N1CCC2(CC1)OCCO2 | 2.53
CC(=O)N(C)CC(=O)NCC1(c2cccc(C)c2)CCCC1 | -2.37
COCCS(=O)(=O)NC(C)c1cccc(C)c1C (stereo unspecified) | 6.13
CCC(NCc1nccn1C)c1nc(C(F)(F)F)cs1 (stereo unspecified) | 0.245
CCN(CC1CCCO1)S(=O)(=O)c1cc(NC(C)=O)ccc1C (stereo unspecified) | 1.82

Compound | cytotoxicity at 10 µM [%]
CC(NC(=O)N1CCNC(=O)CC1)c1ccc(C(F)(F)F)cc1 (stereo unspecified) | 13.7
O=C(CN1CCC2(CCCCC2)C1)NCC(F)(F)F | -10.5
Cc1ccc(OCCN(C)Cc2ccc(S(=O)(=O)N(C)C)o2)cc1 | -14.8
COc1cccc(C(O)C(=O)N(C)CCc2ccccn2)c1 (stereo unspecified) | 0.413
CCNC(c1ccc(F)cc1)c1cccnc1 (stereo unspecified) | 2.73
O=C(NCCCc1nc(=O)[nH][nH]1)Nc1cccc(F)c1 | -51.1
COCCC(C)NC(=O)N1CCSC(C)(C)C1 (stereo unspecified) | -3.94
CC(C)OCCCNC(=O)NCc1cccc(-n2ccnc2)c1 | 18.5
NC(=O)C1CCCN1Cc1ccccc1NC(=O)CC(F)(F)F (stereo unspecified) | 13.1
COCC(C)NC(=O)CCCn1cnc2ccccc2c1=O (stereo unspecified) | 8.43
CCc1cnc(CCNS(C)(=O)=O)s1 | 2.17
Cc1ccccc1CN(C)C(=O)c1ccoc1 | 2.2
O=C(NCc1nnc2n1CCCCC2)N1CCC2(CCCCC2)C1 | -13.4
Cc1n[nH]c(C)c1C1CCCN1C(=O)CNC(=O)C(C)(C)C (stereo unspecified) | -29
COCC1CC2(CCN(Cc3ccoc3)CC2)CN1Cc1ccccn1 (stereo unspecified) | -98.8
O=C(c1cccnc1)N1CCO[C@@H]2CNC[C@@H]21 | -103
Cc1ccc(CN2CCCC3(CCN(S(=O)(=O)N(C)C)C3)C2)o1 (stereo unspecified) | 7.49
O=C(c1ccc2c(c1)OCO2)N1CCC[C@]2(C[C@H](OCC3CC3)CO2)C1 | 2.34
